Assay outcomes deposited in PubChem by Broad Institute.
AF4-AF9 inh: blocks AF4 peptide binding to human AF9; P42568; AID 651704; inhibition, % at 10 µM; AlphaScreen, biotin-AF4 peptide binding to FLAG-AF9; 350,000 tested, 0.47% active;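 active = every replicate reaching a set inhibition limit, whatever the replicate mean, cut at about 25% in these data; inconclusive = mean inhibition reaches that limit but some replicates miss it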;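 note: 0% = plate neutral control median and 100% = total signal loss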
S100A4 MyoIIA: blocks human S100A4 binding to myosin IIA peptide | AID 652163 | inhibition, % at 10.7 µM | 360,000 tested, 0.14% active | S100A4/TAMRA-MyoIIA peptide fluorescence polarization | P26447;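 active = mean inhibition of at least 70% across replicates, with every replicate also reaching that level; inconclusive = mean inhibition reaches 70% but some replicates fall short; inactive = mean inhibition below 70%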
Target sequence (P26447 whole entry, looked up): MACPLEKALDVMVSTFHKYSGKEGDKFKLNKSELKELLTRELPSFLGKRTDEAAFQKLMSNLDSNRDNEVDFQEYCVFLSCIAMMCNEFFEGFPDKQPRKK
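System – human S100A4 monomer protein, biochemical binding assay · Buffer or medium – Calcium-containing HEPES buffer, pH 7.2 · Timing – 5 min between mix addition and reading · Also added – TAMRA-labelled myosin IIA heavy-chain peptide probe, 5 nM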
DENV2 CPE: inhibitors of DENV2 cytopathic effect. DENV2-infected cells, cytopathic effect rescue, plate reader. CPE inhibition, % at 9.99 µM. 350,000 tested, 1.7% active; in the data active = CPE inhibition above about 20%, passing the limit was not always enough; inconclusive = no clear call, values can overlap the other calls; tested in BHK-21 cells;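 note: 0% = median of neutral control wells and 100% = median of positive control wells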
SIRT5 inh: sirtuin-5 (human) deacylase inhibition. Q9NXA8. Purified SirT5, succinyl-peptide AMC, trypsin-coupled fluorescence. inhibition, % at 15 µM. 330,000 tested, 1.1% active. AID 652115; in the data active = inhibition above about 15%; inconclusive = no clear call, values can overlap the other calls
Target sequence (Q9NXA8 whole entry, looked up): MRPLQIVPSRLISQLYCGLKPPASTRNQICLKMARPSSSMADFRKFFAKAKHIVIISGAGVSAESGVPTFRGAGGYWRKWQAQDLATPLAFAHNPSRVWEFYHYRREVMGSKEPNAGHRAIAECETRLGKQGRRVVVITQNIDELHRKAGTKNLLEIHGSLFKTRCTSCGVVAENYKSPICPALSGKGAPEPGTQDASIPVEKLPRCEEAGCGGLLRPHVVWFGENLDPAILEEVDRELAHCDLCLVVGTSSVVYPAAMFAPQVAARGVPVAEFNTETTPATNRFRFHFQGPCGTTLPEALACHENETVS
CaV13 ICDI inh: Primary screen for inhibitors of IQ motif and Ca2+-dependent inactivation inhibitor domain binding in CACNA1D, Förster resonance energy transfer in living cells, …; inhibition, % at 12.3 µM; HEK cells, CFP/YFP FRET ICDI-IQ, plate reader, 10 min; percent FRET-ratio fall versus neutral wells; 340,000 tested, 0.098% active;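 active = mean replicate inhibition of at least 30% and at least 1% of replicates passing that level; inconclusive = only one of the two criteria is met; inactive = neither criterion is met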;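 note: 0% = median of the neutral control wells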
The depositor's hits bear a star; ? = inconclusive; / = no result given. A selection: hits, their analogues and other compounds. The true share with any hit is near 2.7%.

SMILES | AF4-AF9 inh | S100A4 MyoIIA | DENV2 CPE | SIRT5 inh | CaV13 ICDI inh
CCCCCCC(=O)O | -0.2 | -10.8 | 58.1* | 0.3 | /
C[C@@H]1CN([C@@H](C)CO)C(=O)Cc2cc(NC(=O)Cc3ccccc3)ccc2O[C@@H]1CN(C)Cc1ccccc1 | -0.8 | 0.9 | -6.0 | -2.4 | /
COc1ccc(OC)c(C2Nc3ccccc3NC3=C2C(=O)CC(C)(C)C3)c1 (configuration not stated) | -7.1 | -5.6 | 11.9 | 19.6* | -6.0
CO[C@@H]1CN(C)C(=O)c2ccc(NC(=O)CC(F)(F)F)cc2OC[C@H](C)N(C(=O)C2CCOCC2)C[C@H]1C | -4.2 | -24.4 | -2.3 | 0.2 | /
O=C(Cc1cccnc1)N[C@H]1CC[C@H](CCn2cc(Cc3ccccc3)nn2)O[C@@H]1CO | -2.5 | -2.2 | 77.2* | 0.6 | /
CC(=O)N[C@H]1C[C@@H]2O[C@H](CO)CC[C@@H]2O[C@@H]1CCc1ccc(C#CCc2ccccc2)cc1 | 6.1 | 0.6 | -0.4 | -7.6 | /
O=C(Nc1ccccc1)N[C@H]1CC[C@H](CCn2cc(C3(O)CCCC3)nn2)O[C@H]1CO | -1.4 | -1.3 | 6.6 | -0.6 | /
CCCCN1CC(=O)N2[C@H](c3ccc(OC)cc3)[C@@H]3C(=O)N(CC)C(=O)[C@@H]3[C@]2(Cc2ccccc2)C1=O | 1.6 | -2.5 | -9.6 | 27.1* | -9.7
CCC(C)(C)C1CCc2[nH]nc(C(=O)NCc3ccccn3)c2C1 (configuration not stated) | -3.9 | -2.4 | 77.0* | -3.5 | -10.4
COc1ccc(CN(C)C[C@H]2OCCCC[C@H](C)Oc3ccc(NS(=O)(=O)c4ccc(F)cc4)cc3C(=O)N([C@H](C)CO)C[C@H]2C)cc1 | 9.6 | -6.5 | 33.1* | 7.7 | /
CC1CCN(CCCNC(=O)c2cc3sccc3n2C)CC1 | / | / | / | / | -7.8
Cc1ccc(S(=O)(=O)N(C)C[C@H]2Oc3ccc(NC(=O)Nc4ccc(C(F)(F)F)cc4)cc3C(=O)N([C@H](C)CO)C[C@@H]2C)cc1 | -12.5 | 1.6 | 36.8* | -3.3 | /
C[C@@H]1CN([C@H](C)CO)C(=O)c2cc(NS(=O)(=O)c3cccs3)ccc2O[C@@H](C)CCCCO[C@@H]1CN(C)CC1CC1 | / | / | 4.2 | / | /
CSCc1cc(C(=O)NC2CC2)c(N)s1 | / | 73.9* | -5.3 | -1.9 | -9.6
Cc1ccccc1OCC(=O)Nc1cnn(CCCC(=O)O)c1 | -9.3 | 2.3 | 1.0 | 17.0* | -3.5
CCOC(=O)C1=CN(Cc2cccc(Br)c2)S(=O)(=O)N(C)C1C (configuration not stated) | 0.7 | -2.3 | 37.4* | 42.4* | -6.6
C[C@@H]1CCCCO[C@H](CN(C)C(=O)Nc2ccc(F)cc2)[C@H](C)CN([C@H](C)CO)C(=O)c2cc(NS(=O)(=O)c3cn(C)cn3)ccc2O1 | -1.1 | 2.8 | 0.7 | -3.3 | /
C[C@@H]1CN([C@H](C)CO)C(=O)c2c(c3ccccc3n2C)-c2ccccc2CO[C@@H]1CN(C)Cc1ccc(-c2ccccc2)cc1 | -10.4 | 1.4 | -16.4 | 5.1 | /
CCCc1nc(SCC(=O)Nc2nc3c(s2)CCCC3)c2ccccc2n1 | -25.1 | 4.1 | -4.6 | 15.9* | -7.0
C[C@@H]1CN([C@@H](C)CO)C(=O)Cc2cc(N(C)C)ccc2O[C@@H]1CN(C)S(=O)(=O)c1cn(C)cn1 | -1.5 | 3.6 | -3.2 | -2.0 | /
CC[n+]1c(C=C2C=C(C)OC(C)=C2)sc2ccccc21 | -0.1 | 2.5 | / | 19.3* | -5.2
C/C=C/c1ccc([C@@H]2[C@H](CO)N[C@H]2CN(CC(C)C)C(=O)c2ccccn2)cc1 | 3.8 | -12.2 | -6.0 | -1.3 | /
COc1ccc(S(=O)(=O)N(C)C[C@H]2OCCCC[C@H](C)Oc3ccc(NC(=O)Nc4c(C)noc4C)cc3C(=O)N([C@H](C)CO)C[C@@H]2C)cc1 | -1.3 | 0.7 | 67.0* | -1.0 | /
C[C@H]1CCCCO[C@H](CN(C)Cc2ccc(C(F)(F)F)cc2)[C@@H](C)CN([C@@H](C)CO)C(=O)c2cc(NS(=O)(=O)c3ccccc3)ccc2O1 | 0.2 | ? | -2.2 | 20.1* | /
Cc1cc(C)c2nc(SC(C)C(=O)NCC(=O)Nc3ccc(F)c(F)c3F)cc(C)c2c1 (configuration not stated) | 2.9 | -9.7 | 27.8* | -5.2 | -5.5
SMILES | AF4-AF9 inh | S100A4 MyoIIA | DENV2 CPE | SIRT5 inh | CaV13 ICDI inh
Cc1nc(N/N=C/c2ccc(O)cc2O)cc(N2CCOCC2)n1 | 69.9* | -0.2 | -2.9 | 9.0 | 1.0
COc1ccccc1S(=O)(=O)N(C)C[C@H]1Oc2cc(C#CCC(C)C)ccc2S(=O)(=O)N([C@@H](C)CO)C[C@@H]1C | 2.9 | 6.2 | 102.9* | 0.6 | /
O=C(Cc1cccnc1)N1CC(=O)N2[C@H](C1)[C@H](c1ccc(C#CC3CCCC3)cc1)[C@@H]2CO | 8.6 | 6.7 | ? | 3.2 | /
COC(=O)c1c(C(C)=O)c(C)n(C)c1C | -0.6 | 2.9 | 1.4 | 16.1* | -3.4
CN(CCOc1ccccc1)C(=O)c1cc([N+](=O)[O-])cc([N+](=O)[O-])c1 | 2.0 | -5.0 | 2.1 | 26.9* | -2.8
COc1ccc(S(=O)(=O)N2C[C@@H](O)COC[C@@H]3O[C@@H](CC(=O)N[C@H]4CCN(Cc5ccccc5)C4)CC[C@H]32)cc1 | 2.8 | 7.3 | -1.1 | 8.9 | /
C=CCn1ncc(OC)c(Cl)c1=O | -12.3 | -6.3 | 1.2 | 24.3* | -7.0
C[C@H](CO)N1C[C@H](C)[C@@H](CN(C)C(=O)Nc2ccc3c(c2)OCO3)Oc2cc(C3=CCCC3)ccc2S1(=O)=O | 2.0 | 1.2 | 5.9 | 19.9* | /
C[C@H]1CCCCO[C@H](CN(C)C(=O)Nc2ccc(C(F)(F)F)cc2)[C@@H](C)CN([C@@H](C)CO)C(=O)c2cc(NC(=O)Nc3ccc(F)cc3)ccc2O1 | 1.1 | -9.6 | -1.9 | 16.8* | /
CC(C)NC(=O)N1C[C@H]2[C@@H](c3ccccc31)[C@H](CO)N2C(=O)Nc1cccc(F)c1 | -3.9 | -2.9 | ? | 0.0 | /
O=C(Nc1cc(F)ccc1F)N1CC(=O)N2[C@H](CO)[C@@H](c3ccc(C#CC4CCCCC4)cc3)[C@@H]2C1 | 4.0 | 3.5 | -9.1 | 18.3* | /
C[C@@H]1CN([C@H](C)CO)C(=O)c2cccc(NC(=O)NC3CCCCC3)c2O[C@H]1CN(C)Cc1ccc(Oc2ccccc2)cc1 | 1.8 | 9.3 | -3.7 | -5.0 | /
O=C(C[C@H]1CC[C@@H]2[C@H](COC[C@H](O)CN2C(=O)c2ccccc2)O1)Nc1ccc(-c2ccccc2)cc1 | 2.0 | 3.1 | 55.2* | 5.3 | /
O=S(=O)(c1ccccc1)N1CCCCN2[C@H](CO)[C@@H](c3ccc(C#Cc4ccccc4)cc3)[C@@H]2C1 | -6.1 | -7.9 | 9.4 | -2.4 | /
